Screening data deposited in PubChem BioAssay by several laboratories.
hiPSC survival: enhancers of human iPSC single-cell survival; hiPSC single-cell survival, ATPlite luminescence; 100% = ROCK inhibitor wells, 0% = DMSO; survival enhancement, % at 20 µM; hit rate 0.044% among 360,000; AID 602274; in the data active = survival enhancement above about 18%;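 note: cells exposed to compounds for 16 hours before the ATP read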
CHOP UPR activ: apoptotic UPR (CHOP) activation | CHO-CHOP luciferase reporter, luminescence; percent of tunicamycin response over DMSO baseline | activation, % at 10 µM | hit rate 0.34% among 330,000;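 active = at 10 µM dose, activation of 40% or more, normalized to positive control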
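Assay system: CHO-CHOP cells, stable luciferase reporter of PERK-eIF2a-CHOP signalling / Buffer or medium: F12 plus 10% serum / Compound dosing: one dose, 10 µM in 0.5% DMSO / Times: 6 h compound treatment, 37 °C / Technique: luciferase luminescence / Read-out: % reporter activation, DMSO baseline versus tunicamycin full activation / Benchmarks: tunicamycin and DMSO controls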
Cardio protect: modulators protecting cardiomyocytes from myocardial damage; H9c2 cardiomyocytes, H2O2 injury protection, ATPLite, 2 h; protection from H2O2 cell death, % at 20 µM; hit rate 0.63% among 360,000; AID 588492;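 active = compounds giving at least 50% protection of heart cells from peroxide-induced death in the single-dose screen, raw or plate-pattern-corrected value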
CHOP inhibitor: inhibitors of CHOP induction in ER stress response; CHO-K1 CHOP-promoter luciferase, tunicamycin-induced, 15-18 h; inhibition, % at 10 µM; hit rate 3.8% among 220,000;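 active = compounds that reduced the stress-induced luciferase reporter signal by more than about 70% of percent inhibition, limit read from the data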
UPR XBP1 act: activators of adaptive arm of unfolded protein response (XBP1); CHO-XBP1 luciferase reporter, IRE1-XBP1 UPR activation, luminescence; percent of tunicamycin response, DMSO as zero; AID 463104; activation, % at 20 µM; hit rate 0.33% among 330,000;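 active = versus positive control, 20 µM dose yields 30% or more activation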
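Material: CHO cell line with stable XBP1 luciferase reporter; schedule: 16-18 h cell attachment at 37 °C, then 6 h compound exposure; signal: glow luminescence from Steady-Glo reagent; medium: serum-containing F12 medium, 10% FBS; benchmarks: tunicamycin 10 µg/mL and vehicle-only wells; read-out: percent activation relative to tunicamycin reference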
Each line names hits and unclear results; the compound was inactive in the other large screens. Shown is part of a subset that was picked to be rich in hits.

CSC1=NC(=O)/C(=C\c2cccc3ccccc23)S1	CHOP inhibitor 103.1
CCN1C(=O)[C@H]2[C@@H](c3ccc(-c4ccc(C(C)=O)cc4)cc3)N[C@@](C)(C(=O)OC)[C@H]2C1=O	Cardio protect 52.4 (no result: CHOP inhibitor)
CN(CC(=O)Nc1cccc(F)c1)C(=O)CCc1nc2ccccc2c(=O)[nH]1	Cardio protect 65.4 (no result: CHOP inhibitor)
CC(=O)CSc1nc2nccnc2[nH]1	none (no result: CHOP UPR activ, CHOP inhibitor, UPR XBP1 act)
O=C(COC(=O)c1cc(=O)[nH]c2ccccc12)c1ccc(Br)cc1	CHOP inhibitor 71.7
COc1ccccc1C1CC(c2cccs2)=Nc2ccccc2S1 (stereo not given)	CHOP inhibitor 84.0
COc1cc2c(cc1OC)C(c1cc(Br)ccc1F)N(C(=O)CCl)CC2 (stereo not given)	hiPSC survival 20.6 (no result: CHOP inhibitor)
COc1ccc(NC(=O)CN(C)C(=O)Cc2ccc(-c3ccccc3)cc2)cc1	none (no result: CHOP inhibitor)
COC(=O)c1cc(NC(=O)Nc2cc(OC)ccc2OC)cc(C(=O)OC)c1	Cardio protect 53.5, CHOP inhibitor 77.7
O=C(NC(c1ccc(Cl)cc1)c1cnccn1)C1CCN(CCCc2ccccc2)CC1 (stereo not given)	none (no result: CHOP UPR activ, CHOP inhibitor, UPR XBP1 act)
N#Cc1ccsc1NC(=O)CN1CCN(Cc2ccccc2)CC1	none
CN(Cc1nc2ccccc2c(=O)[nH]1)C(=O)c1cccc(S(=O)(=O)N2CCc3ccccc32)c1	none (no result: CHOP inhibitor)
Cn1c(=O)[nH]c(=O)c2[nH]c(CN3CCN(Cc4ccccc4)CC3)nc21	none
CC(C)(CN1CCCCC1)NS(=O)(=O)c1ccc(Cl)cc1	none
COc1ccc(CCNC(=O)C2CCCN(S(=O)(=O)c3cc(C)ccc3OC)C2)cc1OC (stereo not given)	none (no result: CHOP inhibitor)
CC(=O)N1N=C(c2ccc(C)cc2)OC1c1ccc(Br)cc1 (stereo not given)	CHOP inhibitor 93
CCOC(=O)Cc1csc(NC(=O)c2csc3c2CCCC3)n1	CHOP inhibitor 76
CC(C)CCSc1nc2c(c(=O)[nH]c(=O)n2C)n1CCc1ccccc1	CHOP inhibitor 88.3
O=[N+]([O-])c1cccc(-c2nnc(-c3ccccc3)o2)c1	CHOP inhibitor 80.1
CC(=O)Nc1ccccc1C	none (no result: CHOP inhibitor)
Cc1cc(C)cc(NS(=O)(=O)c2ccc3c(c2)c(=O)n(C)c(=O)n3C)c1	CHOP inhibitor 92.6
COc1ccc(S(=O)(=O)n2nc(-c3ccc(Cl)cc3)cc2N)cc1OC	none
O=C(NCCc1ccccc1)Nc1cccc(Cl)c1	none
CC(C)(C)c1ccc(C(=O)OCC(=O)Nc2sc3c(c2C#N)CCC3)cc1	CHOP inhibitor 90.2
Cc1cc(C)cc(-n2nnnc2SCC(=O)Nc2nc(-c3ccc(F)cc3)cs2)c1	CHOP inhibitor 89
COC(=O)[C@]12CCCCC=C1N(Cc1ccccc1)C(=O)[C@H](CC(=O)NCC13CC4CC(CC(C4)C1)C3)C2	none (no result: CHOP UPR activ, Cardio protect, CHOP inhibitor, UPR XBP1 act)
O=C(COC(=O)CCc1nc2ccccc2c(=O)[nH]1)Nc1c(Cl)cccc1C(F)(F)F	Cardio protect 52 (no result: CHOP inhibitor)
Cc1cc(C)c(S(=O)(=O)N2CCCC(C(=O)NCc3cccnc3)C2)c(C)c1 (stereo not given)	none (no result: CHOP inhibitor)
CCN=C1SC(CC(=O)Nc2sc3c(c2C#N)CCCC3)C(=O)N1CC (stereo not given)	CHOP inhibitor 92
N#Cc1ccsc1NC(=O)CN1CCN(S(=O)(=O)c2ccc3ccccc3c2)CC1	CHOP inhibitor 77.5
CCCN(CCC)S(=O)(=O)c1ccc(C(=O)Nc2nc3c(s2)CCc2ccccc2-3)cc1	CHOP inhibitor 77.5
CCOc1cc(/C=C/c2ccc3cccc([N+](=O)[O-])c3n2)ccc1OCC(=O)N(C)C	Cardio protect 56.6
O=C(NCc1ccc(F)cc1F)[C@@H]1CCCN1C(=O)[C@@H]1CCCN1C(=O)c1ccccc1	none (no result: CHOP UPR activ, Cardio protect, CHOP inhibitor, UPR XBP1 act)
COc1ccc(NC(=O)NC2(C)CCS(=O)(=O)C2)cc1 (stereo not given)	none (no result: CHOP inhibitor)
COc1cc(/C=C(\CCC(=O)O)c2nc3ccccc3s2)ccc1OCC(=O)Nc1c(Cl)cccc1Cl	none (no result: CHOP inhibitor)
C/C(=N\NC1=NCCN1)c1ccc(N)c([N+](=O)[O-])c1	none
Cc1ccc(NC(=O)C(NC2CCCC2)c2ccccc2)cc1Cl (stereo not given)	none
CCOC(=O)c1c(C)[nH]c(C(=O)OC)c1CCC(=O)OC	none
Cc1ccc(OCCOC(=O)CCc2nc3ccccc3c(=O)[nH]2)cc1	Cardio protect 55
